System: PDE4
Assay: In vitro PDE4-inhibitory assay
Type: biochemical
Conditions: ratio of IC50 values
Summary of the method: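 Fluorescence-polarization kit. Test compound diluted in assay buffer containing 10 % DMSO (dilution solvent, not final), then added to reactions with PDE4 and 200 nM FAM-cAMP for 1 h at room temperature. Binding agent (1:99 in diluent) added for 30 min at RT with slow shaking; FP read at ex 485/em 528 nm. Triplicate per concentration; % activity = (FP−FPb)/(FPt−FPb)×100. IC50 from dose-response fit; ratios taken between IC50s.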

`C[C@@H]1O[C@@H](O[C@H]2C(=O)c3c(O)cc(O)cc3O[C@@H]2c2ccc(O)c(O)c2)[C@H](O)[C@H](O)[C@H]1O` [Astilbin] was tested. Which “fold higher PDE4 inhibitory effect than isoastilbin” value (versus isoastilbin) did it give?
Its value is 8.9 fold.

What about the “fold higher PDE4 inhibitory effect than neoastilbin” value (versus neoastilbin) of the same molecule?
The value was 2.9 fold.
